Data as given in ChEMBL document CHEMBL1136261, “Novel inhibitors of neuronal nitric oxide synthase with potent antioxidant properties” (Bioorg Med Chem Lett, 2003).

Experiments:
[1] = biological target: T1, Nitric oxide synthase 3 (Bos taurus) (UniProt P29473); experiment: Selectivity ratio for inhibition of Endothelial Nitric oxide synthase to that of Neuronal Nitric oxide synthase in rat
T1 sequence (whole entry): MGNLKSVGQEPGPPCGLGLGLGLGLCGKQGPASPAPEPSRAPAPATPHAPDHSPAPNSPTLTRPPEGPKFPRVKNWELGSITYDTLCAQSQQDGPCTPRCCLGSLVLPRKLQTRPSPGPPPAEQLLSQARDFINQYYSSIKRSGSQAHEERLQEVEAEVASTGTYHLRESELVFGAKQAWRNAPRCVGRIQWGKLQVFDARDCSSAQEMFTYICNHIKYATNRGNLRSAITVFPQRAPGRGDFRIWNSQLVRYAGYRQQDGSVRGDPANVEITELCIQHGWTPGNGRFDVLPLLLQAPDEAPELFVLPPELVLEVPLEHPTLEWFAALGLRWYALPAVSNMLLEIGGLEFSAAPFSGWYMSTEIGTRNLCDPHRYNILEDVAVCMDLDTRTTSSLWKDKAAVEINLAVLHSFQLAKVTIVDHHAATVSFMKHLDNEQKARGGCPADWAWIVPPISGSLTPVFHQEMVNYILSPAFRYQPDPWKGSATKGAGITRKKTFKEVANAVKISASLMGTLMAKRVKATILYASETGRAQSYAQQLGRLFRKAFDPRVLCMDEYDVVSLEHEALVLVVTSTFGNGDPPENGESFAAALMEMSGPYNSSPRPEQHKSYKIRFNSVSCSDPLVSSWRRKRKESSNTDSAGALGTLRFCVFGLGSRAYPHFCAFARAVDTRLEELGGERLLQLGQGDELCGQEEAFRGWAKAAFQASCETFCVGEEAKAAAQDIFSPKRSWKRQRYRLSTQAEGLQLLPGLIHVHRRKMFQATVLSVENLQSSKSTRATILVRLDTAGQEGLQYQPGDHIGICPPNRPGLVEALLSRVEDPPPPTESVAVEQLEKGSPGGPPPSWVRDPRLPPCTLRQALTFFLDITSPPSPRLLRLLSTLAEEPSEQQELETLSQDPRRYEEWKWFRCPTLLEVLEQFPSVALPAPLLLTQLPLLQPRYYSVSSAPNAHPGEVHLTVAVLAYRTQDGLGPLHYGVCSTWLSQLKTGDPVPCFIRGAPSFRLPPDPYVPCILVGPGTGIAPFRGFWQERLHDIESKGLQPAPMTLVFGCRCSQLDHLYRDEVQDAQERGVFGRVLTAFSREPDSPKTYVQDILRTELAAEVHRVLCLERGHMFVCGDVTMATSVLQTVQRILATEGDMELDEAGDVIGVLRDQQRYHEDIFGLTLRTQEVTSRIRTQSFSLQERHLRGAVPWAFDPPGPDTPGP
Procedure, shortened: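 Ratio of inhibitory activity on the two constitutive NOS isoforms, eNOS and nNOS. Inhibition on each isoform was measured as the effect on NOS conversion of [3H]L-arginine to [3H]L-citrulline.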

Rattus norvegicus [2] = species on record: Rattus norvegicus; experiment: Antioxidant potency of compound was assessed for their ability to inhibit [Fe2+] induced lipid peroxidation in rat brain microsomes; assay type: functional
Nitric oxide synthase 3 [3] = biological target: T2, Nitric oxide synthase 3 (Bos taurus, UniProt P29473); experiment: Inhibitory concentration tested against bovine endothelial nitric oxide synthase (eNOS)
T2 sequence (P29473 whole entry): T1 sequence (whole entry)
Procedure, shortened: (§1)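 NOS activity measured as enzymatic conversion of [3H]L-arginine into [3H]L-citrulline; inhibition taken as the reduction of this conversion. Both constitutive isoforms (neuronal and endothelial) were assayed, and the nNOS/eNOS selectivity was calculated from the two results.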

Nitric oxide synthase 1 [4] = biological target: T3, Nitric oxide synthase 1 (Rattus norvegicus, UniProt P29476); experiment: Inhibitory concentration tested against neuronal nitric oxide synthase (nNOS ) from rat cerebellum; assay type: tissue-based
Nitric oxide synthase 3 [5] = biological target: T2, Nitric oxide synthase 3; experiment: Inhibitory concentration tested against bovine endothelial nitric oxide synthase (eNOS); Not active; procedure, shortened: as §1
Nitric oxide synthase 1 [6] = biological target: T3, Nitric oxide synthase 1; experiment: Inhibitory concentration tested against neuronal nitric oxide synthase (nNOS ) from rat cerebellum; Not active; assay type: tissue-based; procedure, shortened: as §1
Rattus norvegicus [7] = species on record: Rattus norvegicus; experiment: Antioxidant potency of compound was assessed for their ability to inhibit [Fe2+] induced lipid peroxidation in rat brain microsomes; Not active; assay type: functional

T3 sequence (P29476 whole entry): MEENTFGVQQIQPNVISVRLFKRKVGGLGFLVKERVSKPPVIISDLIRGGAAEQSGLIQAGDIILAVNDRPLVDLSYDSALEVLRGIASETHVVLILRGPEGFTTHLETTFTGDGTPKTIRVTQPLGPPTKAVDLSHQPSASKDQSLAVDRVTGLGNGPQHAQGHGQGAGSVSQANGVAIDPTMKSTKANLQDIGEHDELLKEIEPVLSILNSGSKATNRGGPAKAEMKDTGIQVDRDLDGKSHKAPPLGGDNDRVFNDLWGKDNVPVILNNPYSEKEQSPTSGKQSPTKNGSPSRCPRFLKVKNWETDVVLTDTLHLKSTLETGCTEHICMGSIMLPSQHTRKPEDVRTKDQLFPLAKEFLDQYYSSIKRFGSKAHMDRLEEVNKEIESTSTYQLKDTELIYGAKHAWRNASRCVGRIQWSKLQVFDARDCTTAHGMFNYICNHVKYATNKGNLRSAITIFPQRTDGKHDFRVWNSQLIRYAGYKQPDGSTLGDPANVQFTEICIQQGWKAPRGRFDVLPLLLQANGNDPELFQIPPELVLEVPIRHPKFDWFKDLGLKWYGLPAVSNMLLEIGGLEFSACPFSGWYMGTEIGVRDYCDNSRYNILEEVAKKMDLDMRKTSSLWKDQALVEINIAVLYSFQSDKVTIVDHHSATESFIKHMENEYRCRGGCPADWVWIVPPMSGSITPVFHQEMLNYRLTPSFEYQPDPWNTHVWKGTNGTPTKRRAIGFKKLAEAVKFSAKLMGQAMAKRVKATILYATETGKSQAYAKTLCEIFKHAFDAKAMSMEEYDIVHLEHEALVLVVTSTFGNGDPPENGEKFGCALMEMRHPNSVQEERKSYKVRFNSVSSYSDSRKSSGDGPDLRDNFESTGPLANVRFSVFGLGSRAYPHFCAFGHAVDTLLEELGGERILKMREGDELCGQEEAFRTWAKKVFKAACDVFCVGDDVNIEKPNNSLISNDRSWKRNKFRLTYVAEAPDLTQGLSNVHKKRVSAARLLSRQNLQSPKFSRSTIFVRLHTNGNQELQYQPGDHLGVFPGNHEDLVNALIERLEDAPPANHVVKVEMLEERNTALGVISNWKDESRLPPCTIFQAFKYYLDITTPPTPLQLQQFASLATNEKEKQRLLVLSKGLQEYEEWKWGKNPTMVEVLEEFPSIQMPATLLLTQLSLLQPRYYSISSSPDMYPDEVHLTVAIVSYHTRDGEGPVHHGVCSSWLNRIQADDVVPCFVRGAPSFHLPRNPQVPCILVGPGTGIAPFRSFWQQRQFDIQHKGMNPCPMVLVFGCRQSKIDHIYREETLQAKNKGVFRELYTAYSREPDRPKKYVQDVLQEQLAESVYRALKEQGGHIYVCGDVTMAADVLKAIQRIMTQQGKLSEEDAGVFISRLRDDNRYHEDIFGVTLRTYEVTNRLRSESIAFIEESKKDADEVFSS

SMILES	Selectivity ratio [1]	IC50 (Rattus norvegicus [2])	IC50 (Nitric oxide synthase 3 [3])	IC50 (Nitric oxide synthase 1 [4])	IC50 (Nitric oxide synthase 3 [5])	IC50 (Nitric oxide synthase 1 [6])	IC50 (Rattus norvegicus [7])
CC(C)(C)c1cc(CCNCc2cccc(NC(=N)c3cccs3)c2)cc(C(C)(C)C)c1O	11.1	2.4 µM	–	–	–	–	–
N=C(Nc1ccccc1)c1cccs1	6.3	–	13.9 µM	2.2 µM	–	–	–
Cc1cc(C(C)(C)C)c(O)c(C(C)(C)C)c1 [BUTYLATED HYDROXYTOLUENE]	–	32.5 µM	–	–	Not Active	Not Active	–
N/C(=N/c1ccc(N)cc1)c1cccs1	> 5.5	–	> 100 µM	18 µM	–	–	–
Cl.Cl.Cl.N=C(Nc1ccc(CCNCc2cccc(Cl)c2)cc1)c1cccs1	60	–	7.2 µM	0.12 µM	–	–	Not Active
CC(C)(C)c1cc(CCCNCc2cccc(NC(=N)c3cccs3)c2)cc(C(C)(C)C)c1O	10.4	0.4 µM	4.9 µM	0.47 µM	–	–	–
CC(C)(C)c1cc(CNCc2cccc(NC(=N)c3cccs3)c2)cc(C(C)(C)C)c1O	9.8	4.9 µM	15.7 µM	1.6 µM	–	–	–
N=C(Nc1cccc(CN)c1)c1cccs1	484	–	24.2 µM	0.05 µM	–	–	–
CC(C)c1cc(CCCNCc2cccc(NC(=N)c3cccs3)c2)cc(C(C)C)c1O	67.5	0.4 µM	8.1 µM	0.12 µM	–	–	–
CC(C)(C)c1cc(CCNCc2cccc(N=C(N)c3cccs3)c2)cc(C(C)(C)C)c1O	–	–	15.5 µM	1.4 µM	–	–	–
N=C(Nc1ccc(CN)cc1)c1cccs1	195	–	37.1 µM	0.2 µM	–	–	–
N=C(Nc1ccc(CCN)cc1)c1cccs1	312	–	25 µM	0.08 µM	–	–	–
